The target of test [1] is NF-κB p65 (Homo sapiens, UniProt Q04206). In words: NF-κB p65 inhibition assay. In kind it is cell-based.
Test [2] is described as follows: Hydroxyl radical-scavenging assay. In kind it is biochemical. The conditions noted are these: ED50 <20 μM considered active. Put shortly:
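In vitro scavenging assay run on the solvent partitions of the methanolic root-bark extract (hexanes, CHCl3, EtOAc, n-BuOH) and on pure isolates, with a positive control. ED50 is the concentration that scavenges hydroxyl radicals by 50%.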

The subject of test [3] is HT-29 human colon cancer cell line. In words: Cytotoxicity against HT-29 cell line. It is filed as cell-based. Conditions: HT-29, read-out: cytotoxicity IC50 (concentration inhibiting HT-29 cell growth by 50%). Put shortly: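 Pure isolates were tested against HT-29 human colon cancer cells, with a positive control. IC50 is the concentration that inhibits HT-29 cell growth by 50%, and an IC50 below 10 μM is counted as active.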

SMILES strings stand for the structures. pIC50: −log10 of the molar value. Bounds are passed on as bounds.

NF-κB p65, sequence (Q04206 whole entry): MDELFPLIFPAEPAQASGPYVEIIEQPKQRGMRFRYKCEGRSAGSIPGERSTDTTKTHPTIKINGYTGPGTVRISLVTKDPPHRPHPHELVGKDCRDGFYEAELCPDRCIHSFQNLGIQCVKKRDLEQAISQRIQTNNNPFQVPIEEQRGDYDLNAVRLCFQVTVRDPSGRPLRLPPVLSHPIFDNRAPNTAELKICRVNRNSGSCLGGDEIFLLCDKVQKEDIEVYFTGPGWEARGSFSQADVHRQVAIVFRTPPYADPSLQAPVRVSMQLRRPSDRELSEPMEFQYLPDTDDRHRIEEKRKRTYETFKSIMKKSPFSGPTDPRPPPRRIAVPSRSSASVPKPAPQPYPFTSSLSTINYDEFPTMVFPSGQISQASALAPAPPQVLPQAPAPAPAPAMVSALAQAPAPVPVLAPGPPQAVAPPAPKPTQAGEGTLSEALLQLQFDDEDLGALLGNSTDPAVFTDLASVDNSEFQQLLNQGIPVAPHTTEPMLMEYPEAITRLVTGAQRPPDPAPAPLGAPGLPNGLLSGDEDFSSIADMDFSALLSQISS

Regarding `C=CC(C)(C)c1cc(C(=O)c2c(-c3cc(-c4cc5cc(C(C)(C)C=C)c(O)cc5oc4=O)c(O)cc3O)oc3cc(O)ccc23)c(O)cc1O` [compound 1, sphenostylisin A], the “NF-κB inhibitory potency relative to compound 3” value in test [1] (times more potency than compound 3) was determined as 75 times. Moreover, in test [1] (times more potent than rocaglamide), the “NF-κB p65 inhibitory potency relative to the positive control rocaglamide” value was above 10 times. Moreover, the “hydroxy radical-scavenging ED50 (concentration scavenging hydroxyl radical by 50%)” value in test [2] turned out to be 710 nM.

`C=CC(C)(C)c1cc(-c2oc3cc(O)ccc3c2Cc2cc(-c3cc4cc(C(C)(C)C=C)c(O)cc4oc3=O)c(O)cc2O)c(O)cc1O` [compound 2, sphenostylisin B]: in test [2], the “hydroxy radical-scavenging ED50 (concentration scavenging hydroxyl radical by 50%)” value is 730 nM.

With `C=CC(C)(C)c1cc2c(cc1O)OC[C@H](c1cc(-c3oc4cc(O)ccc4c3C(=O)c3cc(C(C)(C)C=C)c(O)cc3O)c(O)cc1O)C2` [compound 3, sphenostylisin C], the “hydroxy radical-scavenging ED50 (concentration scavenging hydroxyl radical by 50%)” value in test [2] was 940 nM.

Turning to `C=CC(C)(C)c1cc2cc(-c3ccc(O)cc3O)c(=O)oc2cc1O` [compound 4, 7-hydroxy-6-(2-methylbut-3-en-2-yl)-2′,4′-dihydroxy-3-phenylcoumarin], the “NF-κB p65 inhibitory activity retained relative to compound 1” value in test [1] (fraction of the activity of 1) was “one-tenth”. For the same compound, the “hydroxy radical-scavenging ED50 (concentration scavenging hydroxyl radical by 50%)” value in test [2] worked out at 2600 nM.

For `CC1(C)c2cc3cc(-c4ccc(O)cc4O)c(=O)oc3cc2OC1CO` (stereo not drawn) [compound 5, 6-(2,7-epoxy-3-methylbut-1-ol-3-yl)-2′,4′-dihydroxy-3-phenylcoumarin], in test [2], the “hydroxy radical-scavenging ED50 (concentration scavenging hydroxyl radical by 50%)” value is 18500 nM.

As to `C=CC(C)(O)Cc1cc2cc(-c3ccc(O)cc3O)c(=O)oc2cc1O` (stereo not drawn) [compound 6, 7-hydroxy-6-(2-hydroxy-2-methylbut-3-en-1-yl)-2′,4′-dihydroxy-3-phenylcoumarin], the “hydroxy radical-scavenging ED50 (concentration scavenging hydroxyl radical by 50%)” value in test [2] was above 20000 nM.

As for `C=CC(C)(CO)c1cc2cc(-c3ccc(O)cc3O)c(=O)oc2cc1O` (stereo not drawn) [compound 7, 7-hydroxy-6-(1-hydroxy-2-methylbut-3-en-2-yl)-2′,4′-dihydroxy-3-phenylcoumarin], in test [2], the “hydroxy radical-scavenging ED50 (concentration scavenging hydroxyl radical by 50%)” value is above 20000 nM.

Consider `C=CC(C)(CO)c1cc2c(=O)c(-c3ccc(O)cc3O)coc2cc1O` (stereo not drawn) [compound 8, 7-hydroxy-6-(1-hydroxy-2-methylbut-3-en-2-yl)-2′,4′-dihydroxyisoflavone], for which the pIC50 in test [3] is below 5.00; in test [1] it was 6.35. For the same compound, the “hydroxy radical-scavenging ED50 (concentration scavenging hydroxyl radical by 50%)” value in test [2] was 2200 nM.

Take `CC1(C)c2cc(CC(=O)c3ccc(O)cc3O)c(O)cc2OC1CO` (stereo not drawn) [compound 9, 2,4-dihydroxy-2′-dihydroxy-5′-(2,4′-epoxy-3-methylbut-1-ol-3-yl)deoxybenzoin]: in test [2], the “hydroxy radical-scavenging ED50 (concentration scavenging hydroxyl radical by 50%)” value stood at 1000 nM.

With `C=CC(C)(O)Cc1cc(CC(=O)c2ccc(O)cc2O)c(O)cc1O` (stereo not drawn) [compound 10, 2,4-dihydroxy-2′,4′-dihydroxy-5′-(2-hydroxy-2-methylbut-3-en-1-yl)deoxybenzoin], the pIC50 in test [3] is below 5.00; in test [1], below 4.70. The “hydroxy radical-scavenging ED50 (concentration scavenging hydroxyl radical by 50%)” value in test [2] stood at 600 nM.

Take `C=CC(C)(CO)c1cc(CC(=O)c2ccc(O)cc2O)c(O)cc1O` (stereo not drawn) [compound 11, 2,4-dihydroxy-2′,4′-dihydroxy-5′-(1-hydroxy-2-methylbut-3-en-2-yl)deoxybenzoin]: the figures for the pIC50 in test [3] and in test [1] were below 5.00 and below 4.70, respectively. In test [2], the “hydroxy radical-scavenging ED50 (concentration scavenging hydroxyl radical by 50%)” value amounted to 630 nM.

With `O=c1c(O)c(-c2ccc(O)c(O)c2)oc2cc(O)cc(O)c12` [quercetin, reference compound], the “hydroxy radical-scavenging ED50 (concentration scavenging hydroxyl radical by 50%)” value in test [2] was found to be 1200 nM.
